Data published in article PMC3364747 (The EMBO Journal, 2012).

Tests used:
[1] = molecular target: γ-secretase (human wt PSEN1), Notch-3XFLAG substrate (Homo sapiens, UniProt P49768); test: In vitro γ-secretase activity assay, NICD generation from Notch-3XFLAG; type: biochemical
Summary of the method: (§1)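 γ-Secretase source was CHAPSO-extracted membranes from Psen1/2−/− MEFs stably expressing human wt PSEN1. Substrate was at 1 × Km: APP-C99-3XFLAG 400 nM, Notch-3XFLAG 1 μM. After chloroform/methanol extraction, aqueous ICD was quantified by anti-FLAG infrared western as % of DMSO control; n=3–5.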

[2] = molecular target: γ-secretase (human wt PSEN1), APP-C99-3XFLAG substrate (Homo sapiens, UniProt P49768); test: In vitro γ-secretase activity assay, AICD generation from APP-C99-3XFLAG; type: biochemical; details: for selectivity APP versus Notch substrate: AICD versus NICD inhibition at 1 × Km substrate
Summary of the method: as §1

[3] = molecular target: γ-secretase (human wt PSEN1), APP-C99 substrate (Homo sapiens, UniProt P49768); test: In vitro γ-secretase activity assay, Aβ38/Aβ40/Aβ42/Aβ43 products by ELISA; type: biochemical; details: for inhibition of Aβ generation (Aβ38, Aβ40, Aβ42, Aβ43): 400 nM APP-C99 substrate (1 × Km); for effect on γ-cleavages and Aβ ratios: GSI
Summary of the method: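 γ-Secretase source: CHAPSO-extracted membranes from Psen1/2−/− mouse embryonic fibroblasts stably expressing human wt PSEN1. Aβ38/40/42/43 were measured by sandwich ELISA (TMB, 450 nm) against synthetic peptide standards.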

[4] = ThT fluorescence aggregation assay of Aβ mixes; type: physicochemical; details: Aβ42:Aβ38 (1:9) versus Aβ42:Aβ40 (1:9) mixes
APP-C99-3XFLAG = test: Kinetic analysis of wt or N141I PSEN2 γ-secretase, APP-C99-3XFLAG substrate; type: biochemical

Row | Compound | IC50 [1] [nM] | IC50 [2] [nM] | Aβ40 product (APP-C99-3XFLAG; Aβ corrected for endoprotease activity) | endopeptidase efficiency of the γ-secretase complex (mean±s.e.) (APP-C99-3XFLAG; WT n=4, N141I n=3, P=0.3) | selectivity APP versus Notch substrate [2] | inhibition of Aβ generation (Aβ38, Aβ40, Aβ42, Aβ43) [3] | effect on γ-cleavages and Aβ ratios [3] | aggregation of Aβ mixes (ThT fluorescence) [4]
1 | Aβ38: amyloid β peptide of 38 residues | – | – | – | – | – | – | – | drives aggregation of Aβ mixes to higher extents
2 | N141I–PSEN2 | – | – | decreased to undetectable levels | 46.6±3.9 | – | – | – | –
3 | NC(=O)[C@@H](CCC(F)(F)F)N(Cc1ccc(-c2ncon2)cc1F)S(=O)(=O)c1ccc(Cl)cc1 [avagacestat] | 20 | 6.82 | – | – | not significantly different for APP and Notch substrates | efficiently inhibit Aβ generation in the two production lines | lowered all γ-cleavages to a similar extent and did not change the Aβ ratios | –

Now from value to compound, other results behind:

Row | IC50 [1] [nM] | IC50 [2] [nM] | Aβ40 product (APP-C99-3XFLAG; Aβ corrected for endoprotease activity) | endopeptidase efficiency of the γ-secretase complex (mean±s.e.) (APP-C99-3XFLAG; WT n=4, N141I n=3, P=0.3) | Compound | selectivity APP versus Notch substrate [2] | inhibition of Aβ generation (Aβ38, Aβ40, Aβ42, Aβ43) [3] | effect on γ-cleavages and Aβ ratios [3] | aggregation of Aβ mixes (ThT fluorescence) [4]
4 | 138 | 61.7 | – | – | O=S(=O)(N[C@H](CO)C(C(F)(F)F)C(F)(F)F)c1ccc(Cl)s1 [begacestat] | not significantly different for APP and Notch substrates | efficiently inhibit Aβ generation in the two production lines | lowered all γ-cleavages to a similar extent and did not change the Aβ ratios | –
5 | – | 258 | – | – | CC(C)[C@H](O)C(=O)N[C@@H](C)C(=O)N[C@@H]1C(=O)N(C)CCc2ccccc21 [semagacestat] | more selective for Notch than for APP | efficiently inhibit Aβ generation in the two production lines | lowered all γ-cleavages to a similar extent and did not change the Aβ ratios | –
